Sampled rows, rich in hits. Any-hit rate of the full collection: about 3.7%.
hERG rescue: hERG (human) protection from proarrhythmic block | Q12809 | CHO-hERG, FluxOR thallium flux, dofetilide IC70 present | activation (rescue from dofetilide block), less the hit threshold, % at 10 µM | actives 0.51% (n = 310,000);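 active = activation above the mean of controls blocked by dofetilide plus 5 SD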;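 note: thallium influx through hERG after potassium depolarization seen as dye fluorescence rise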
Kir21 block: Kir2.1 (mouse) channel inhibition; P35561; HEK293-Kir2.1, FluxOR thallium flux fluorescence; active compounds read low; B-score at 10 µM; actives 0.85% (n = 310,000); AID 1672;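 active = fluorescence ratio B-score at or below minus 3 SD of library scores, with starting-brightness B-score within 2 SD, cut at about -4.2 in these data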;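 note: channel flux triggered by added potassium and thallium sulfate stimulus; B-score of peak minus minimum fluorescence over baseline after thallium stimulus; more negative B-score means stronger Kir2.1 block with less thallium influx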
KCNK3 inh: human KCNK3 channel inhibition, primary screen. O14649. AID 602410. actives 0.84% (n = 340,000). CHO-KCNK3 thallium flux, FluxOR fluorescence; active compounds read low. B-score at 10 µM;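 active = B-score under library mean minus 4 SD, starting fluorescence ratio at most library mean plus 5 SD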;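 note: more negative B-score means stronger inhibition of thallium flux through KCNK3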
KCNQ1 pot: potentiates or activates the human KCNQ1 potassium channel. actives 0.35% (n = 310,000). CHO-K1 KCNQ1, thallium flux FluxOR fluorescence; active compounds read high. B-score at 10 µM. P51787;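 active = fluorescence ratio B-score, a plate-corrected score, at least three library SD, with initial intensity B-score within 5 SD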
Target sequence (P51787 whole entry, looked up): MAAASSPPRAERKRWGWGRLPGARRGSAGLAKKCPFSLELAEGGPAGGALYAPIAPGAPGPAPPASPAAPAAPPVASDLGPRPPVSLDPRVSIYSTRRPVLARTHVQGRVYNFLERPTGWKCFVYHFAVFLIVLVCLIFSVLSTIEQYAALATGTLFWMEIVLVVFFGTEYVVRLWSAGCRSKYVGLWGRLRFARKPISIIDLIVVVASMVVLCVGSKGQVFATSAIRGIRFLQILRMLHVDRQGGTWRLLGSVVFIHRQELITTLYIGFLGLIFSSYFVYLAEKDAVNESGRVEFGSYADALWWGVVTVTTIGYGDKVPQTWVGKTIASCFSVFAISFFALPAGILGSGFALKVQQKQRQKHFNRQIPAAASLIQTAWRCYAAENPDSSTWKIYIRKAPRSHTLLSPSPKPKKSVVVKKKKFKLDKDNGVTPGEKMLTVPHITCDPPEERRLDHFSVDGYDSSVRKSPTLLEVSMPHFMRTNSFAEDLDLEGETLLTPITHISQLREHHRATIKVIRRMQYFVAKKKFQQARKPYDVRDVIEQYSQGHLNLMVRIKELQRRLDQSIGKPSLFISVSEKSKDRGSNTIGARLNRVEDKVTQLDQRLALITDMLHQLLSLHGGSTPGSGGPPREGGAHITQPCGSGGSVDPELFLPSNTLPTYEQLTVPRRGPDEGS
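System: CHO-K1 cells stably expressing KCNQ1 / Medium: assay buffer for compound exposure, DMSO matched across wells / Reagent: thallium- and potassium-containing depolarizing buffer / Compound: one concentration, matched DMSO / Incubation: 20 min compound pretreatment at room temperature / Measured by: kinetic FluxOR fluorescence, 10 s baseline plus 110 s post-stimulus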
KCNK9 inh: inhibitors of human KCNK9 two-pore domain potassium channel; B-score at 10 µM; HEK293 KCNK9, FluxOR thallium flux fluorescence; active compounds read low; actives 1.2% (n = 310,000);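 active = ratio B-score over 3 SD below the library mean, with starting fluorescence within 5 SD of its mean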;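 note: negative B-score means less thallium flux so channel inhibition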
KCNQ1 inh: blocks the human KCNQ1 potassium channel. P51787. CHO-K1 KCNQ1, FluxOR thallium flux fluorescence; active compounds read high. B-score at 10 µM. actives 1.3% (n = 310,000);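 active = compounds whose thallium flux B-score, printed positive for inhibition, exceeds three library SD while starting fluorescence stays within three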;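 note: channel opened by potassium depolarization with thallium stimulus after 20 min compound exposure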
KCNK9 block conf: confirmation of human KCNK9 potassium channel inhibitors. shares compounds with KCNK9 inh. actives 43% (n = 4,900). inhibition, % at 10 µM. HEK293 KCNK9 cells, FluxOR thallium flux fluorescence;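 active = thallium signal inhibited by more than 5 SD of the compound-free buffer control wells, on both duplicate plates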;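 note: 0% = assay buffer control wells without compound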
Kir21 sel: tests whether KCNK9 modulators also affect mouse Kir2.1; shares compounds with KCNK9 inh; Kir2.1 cells, FluxOR thallium flux fluorescence; inhibition, % at 10 µM; actives 4% (n = 4,900); AID 492993;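 active = thallium signal drop more than 5 SD beyond the mean of the no-compound control wells, seen in both duplicate plates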;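 note: signal is fluorescence rise after thallium addition divided by baseline fluorescence; plate controls were assay buffer only for no effect and full block by chlorpromazine control for full effect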
KCNK9 uninduced: non-induced cell nonspecific activity of KCNK9 modulators; shares compounds with KCNK9 inh; non-induced KCNK9-HEK293, FluxOR thallium flux; inhibition, % at 10 µM; actives 40% (n = 4,900);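 active = thallium signal drop beyond 5 SD of the untreated control mean, on both duplicate plates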;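 note: plate controls were buffer only IC0 wells for no effect and SID17386958 at its maximal inhibitory level for full effect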
* marks the source's active call; other numbers are inactive results; i = inactive; nt = no result given.

SMILES | hERG rescue | Kir21 block | KCNK3 inh | KCNQ1 pot | KCNK9 inh | KCNQ1 inh | KCNK9 block conf | Kir21 sel | KCNK9 uninduced
Cn1cccc1/C=C1/SC(=S)N(CC(=O)O)C1=O | -11 | -0.67 | i | i | i | i | nt | nt | nt
CC(C)[C@H](NC(=O)c1ccccc1F)C(=O)OCCN1C(=O)c2ccccc2C1=O | nt | nt | i | nt | nt | nt | nt | nt | nt
CCOC(=O)NC(=O)CSc1nc(-c2ccc(C)c(C)c2)cn1-c1ccccc1 | -10 | -1.2 | i | i | -8.2* | i | 42%* | i | 36%*
COc1ccccc1-c1ccc(SCc2ccc(F)cc2)nn1 | -12 | -0.38 | i | i | i | i | nt | nt | nt
Nc1ncnc2c1ncn2[C@@H]1O[C@H](CN=C2NS(=O)(=O)c3ccccc32)[C@@H](O)[C@H]1O | nt | nt | i | nt | nt | nt | nt | nt | nt
CC1(C)Cc2c(cnn2-c2ccccc2)C(NC(=O)CCN2CCCC2=O)C1 (stereo not drawn) | -3 | -0.51 | i | i | i | i | nt | nt | nt
NC(=O)c1ccccc1N/C=C/C(=O)c1ccccc1 | -17 | 0.08 | i | i | i | i | nt | nt | nt
CC1(C)Oc2ccc(C(=O)Nc3ccccc3)cc2N(CC#N)C1=O | -9 | 0.52 | i | i | i | i | nt | nt | nt
CCOCCCNC(=O)C(NC(=O)Cc1c[nH]c2ccccc12)c1ccccc1 (stereo not drawn) | -12 | -0.44 | i | i | i | i | nt | nt | nt
CC(=O)c1ccc2c(c1)N(CCCN1CCC(CCO)CC1)c1ccccc1S2 | nt | nt | i | nt | nt | nt | nt | nt | nt
CCN1CC2=C(OC(N)=C(C#N)C2c2cccs2)/C(=C/c2cccs2)C1 (stereo not drawn) | -15 | 1.2 | i | i | -8.9* | i | 35%* | i | 31%*
CCOc1ccccc1NC1=C(Cl)C(=O)N(c2ccc(OC)cc2)C1=O | -12 | 0.92 | i | i | -17* | i | 64%* | i | 42%*
CC(C)CCn1c(=O)c2ccccc2n2c(CN(C)Cc3ccccc3)nnc12 | -11 | -0.41 | i | i | i | i | i | i | i
COCCn1c(C)cc(C(=O)CSc2nc(C)cc(C)c2C#N)c1C | -4 | 0.51 | i | i | i | i | nt | nt | nt
O=C(CCNC(=O)c1ccc(Br)cc1)Nc1cc(Cl)ccc1-n1cncn1 | -16 | -0.41 | i | i | i | i | nt | nt | nt
O=C(NCC1(c2ccccc2)CCCC1)c1ccccc1 | -11 | -0.26 | i | i | i | i | nt | nt | nt
CCc1nnc(NC(=O)CC(C)c2ccccc2)s1 (stereo not drawn) | -3 | -2.2 | i | i | i | i | nt | nt | nt
Cc1c(C(=O)Nc2ccc(F)cc2)oc2ccc(S(=O)(=O)N3CCCC3)cc12 | -1 | 0.59 | i | i | i | i | nt | nt | nt
O=C(COc1ccccc1)Nc1ccccc1N1CCN(c2ccc(F)cc2)CC1 | -3 | -0.28 | i | i | -8.6* | i | i | i | 28%*
CCc1ccc(S(=O)(=O)NCCc2csc(-c3ccccc3)n2)s1 | -10 | -4.5* | i | i | -10* | i | 50%* | 38%* | 39%*
CCN1C(=O)[C@H]2[C@@H](c3ccc(C)cc3)N3C(=O)N(c4ccc(C)cc4)C(=O)[C@@]3(CC)[C@H]2C1=O | -8 | -0.01 | i | i | i | i | nt | nt | nt
Cn1ncc2c(N3CCN(c4ccccc4F)CC3)ncnc21 | -4 | -0.1 | i | i | i | i | nt | nt | nt
O=C(CCc1ccccc1)N1CCCC(Nc2ccc(F)cc2)C1 (stereo not drawn) | -6 | -0.66 | i | i | i | i | i | i | i
C=CCOc1ccccc1CN1CCC(Cc2ccccc2)CC1 | -5 | -4.3* | i | i | i | i | i | i | i
COc1ccccc1C#Cc1ccc2c(=O)c3ccccc3n(C)c2c1 | -23 | 0.46 | i | i | -9.7* | i | 44%* | i | i
SMILES | hERG rescue | Kir21 block | KCNK3 inh | KCNQ1 pot | KCNK9 inh | KCNQ1 inh | KCNK9 block conf | Kir21 sel | KCNK9 uninduced
COc1cccc2cc(C(C)N(CCCN3CCOCC3)C(=S)Nc3c(C)cccc3C)oc12 (stereo not drawn) | -8 | 1.6 | i | i | i | i | nt | nt | nt
CCN=c1scc(-c2ccco2)n1/N=C/c1ccc(OC)c(O)c1 | -18 | -0.02 | i | i | i | i | i | i | i
NC(=O)C(c1ccc(Cl)cc1)c1ncc(C(F)(F)F)cc1Cl (stereo not drawn) | -11 | -0.56 | i | i | i | i | nt | nt | nt
O=c1sc2ccccc2n1CCOc1ccccc1 | -3 | -1.6 | i | i | i | i | nt | nt | nt
CC(C)c1ccc(-c2csc3nc[nH]c(=O)c23)cc1 | -6 | 0.01 | i | i | i | i | nt | nt | nt
CC(=O)c1ccc([N+](=O)[O-])c(CS(=O)(=O)c2ccc(Cl)cc2)c1 | -1 | 0 | i | i | i | i | nt | nt | nt
Nn1c(SCC(=O)Nc2ccc(Oc3ccccc3)cc2)nnc1C1CC1 | -8 | 1.1 | i | i | i | i | i | i | i
CCOC(=O)N/N=C/c1c(C)nn(-c2cccc(C(F)(F)F)c2)c1Cl | -4 | 1 | i | i | i | i | nt | nt | nt
Cc1ccc(NC(=O)C(Nc2cccc(C)c2)c2ccccc2)cc1 (stereo not drawn) | -10 | 0.01 | i | i | i | i | 33%* | i | 32%*
COc1ccc(Cl)cc1S(=O)(=O)N1CCN(Cc2ccc3c(c2)OCO3)CC1 | -14 | -0.39 | i | i | i | i | nt | nt | nt
Cc1onc(-c2ccccc2Cl)c1C(=O)N(C)Cc1ccccc1 | -10 | 0.68 | i | i | i | i | nt | nt | nt
Cc1cccc(S(=O)(=O)N2CCN(Cc3ccc4c(c3)OCO4)CC2)c1 | -8 | -0.74 | i | i | i | i | i | i | i
CN(Cc1ccc(F)cc1)C(=O)c1cccc(S(=O)(=O)N2CCN(Cc3ccccc3)CC2)c1 | -10 | -0.01 | i | i | i | i | nt | nt | nt
CCC(=O)Nc1ccc(C(=O)CSc2nnc(-c3ccc(NS(=O)(=O)CC)cc3)o2)cc1OC | -11 | -0.36 | i | i | i | i | nt | nt | nt

Assay outcomes as filed in PubChem.
